The text below walks through data of ChEMBL document CHEMBL4368918, “Structure-Based Design of Inhibitors Selective for Human Proteasome β2c or β2i Subunits” (J Med Chem, 2019).

As usually defined, the IC50 is the point on the concentration scale where inhibition reaches its midpoint.

Assay [1] has as its target T1, Proteasome subunit beta type-10 (Homo sapiens) (UniProt P40306).
T1 sequence (whole entry): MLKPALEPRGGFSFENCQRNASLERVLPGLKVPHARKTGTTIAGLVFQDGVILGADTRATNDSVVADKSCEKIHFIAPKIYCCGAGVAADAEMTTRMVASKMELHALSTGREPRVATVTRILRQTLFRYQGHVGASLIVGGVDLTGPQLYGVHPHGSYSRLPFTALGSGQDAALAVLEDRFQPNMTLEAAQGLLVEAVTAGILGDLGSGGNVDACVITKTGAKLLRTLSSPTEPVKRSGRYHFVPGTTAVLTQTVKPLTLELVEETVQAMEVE
The experiment in a line: Binding affinity to 20S immunoproteasome beta 2 in human Raji cell lysates at 3 uM by ABPP assay. Type of assay: subcellular. The note with it: Lysate. A digest of the protocol:
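Raji lysate (5 μg total protein, Tris pH 7.5, DTT, MgCl₂, glycerol, 2 mM ATP) was labeled with the BODIPY(FL) probe for 1 h at 37 °C. […] The wet gel was scanned at Cy2 settings.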

Assay [2] deals with T2, Proteasome subunit beta type-10 (Homo sapiens, UniProt P40306).
T2 sequence (P40306 whole entry): T1 sequence (whole entry)
The experiment in a line: Inhibition of 20S immunoproteasome beta 2 (unknown origin) by cell based ABPP assay. A digest of the protocol: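 Living RPMI-8226 cells, (5–8) ×10^5 cells/mL, exposed to inhibitor 1 h at 37 °C, washed, lysed in digitonin buffer 1 h on ice; residual activity labelled with cocktail ABPs, SDS-PAGE in-gel fluorescence, bands divided by mock, Coomassie staining to correct loading. IC50 from mean of three independent experiments.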

The species named for assay [3] is Homo sapiens. In words: Selectivity ratio of IC50 for 20S immunoproteasome beta 2 (unknown origin) to IC50 for 20S constitutive proteasome beta 2 trypsin-like activity (unknown origin).
The target in assay [4] is T2, Proteasome subunit beta type-10. The experiment in a line: Inhibition of 20S immunoproteasome beta 2 in human Raji cell lysates after 1 hr by competitive ABPP assay. Format: subcellular, Lysate.
For assay [5], the target named is T3, Proteasome Macropain subunit MB1 (Homo sapiens, UniProt P28074).
T3 sequence (P28074 whole entry): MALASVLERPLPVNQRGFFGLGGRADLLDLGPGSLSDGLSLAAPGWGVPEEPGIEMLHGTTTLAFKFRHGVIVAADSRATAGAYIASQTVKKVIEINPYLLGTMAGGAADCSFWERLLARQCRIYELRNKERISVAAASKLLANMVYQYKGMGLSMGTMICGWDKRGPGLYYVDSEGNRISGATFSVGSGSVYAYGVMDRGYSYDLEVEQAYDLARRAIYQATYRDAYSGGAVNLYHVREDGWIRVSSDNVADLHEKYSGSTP
The experiment in a line: Inhibition of 20S constitutive proteasome beta 5 chymotrypsin-like activity in human RPMI8226 cell lysates after 1 hr by coomassie brilliant blue staining-based fluorescence assay. Format: subcellular, Lysate. A digest of the protocol: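 Cells at (5–8)×10⁵ cells/mL were exposed to inhibitor for 1 h at 37 °C, washed in PBS and lysed on ice for 1 h in digitonin/ATP buffer. Residual activity was read by cocktail-ABP labeling, SDS-PAGE and fluorescence densitometry relative to mock, with Coomassie staining correcting for loading. IC50 came from three independent experiments.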

Assay [6] addresses T3, Proteasome Macropain subunit MB1. In words: Inhibition of 20S constitutive proteasome beta 5 chymotrypsin-like activity in human Raji cell lysates after 1 hr by competitive ABPP assay. Format: subcellular, Lysate.
For assay [7], the target named is T4, Proteasome subunit beta type-8 (Homo sapiens, UniProt P28062).
T4 sequence (P28062 whole entry): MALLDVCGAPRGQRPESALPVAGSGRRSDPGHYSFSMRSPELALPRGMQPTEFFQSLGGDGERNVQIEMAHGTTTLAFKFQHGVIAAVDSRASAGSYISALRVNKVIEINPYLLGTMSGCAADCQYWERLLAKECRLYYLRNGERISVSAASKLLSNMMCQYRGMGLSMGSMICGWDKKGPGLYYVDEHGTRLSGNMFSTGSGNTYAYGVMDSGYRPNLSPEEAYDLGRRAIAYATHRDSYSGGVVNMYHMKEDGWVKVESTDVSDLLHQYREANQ
In words: Inhibition of 20S immunoproteasome beta 5 in human Raji cell lysates after 1 hr by competitive ABPP assay. Type of assay: subcellular, Lysate.

Assay [8] deals with T5, Proteasome subunit beta type-6 (Homo sapiens, UniProt P28072).
T5 sequence (P28072 whole entry): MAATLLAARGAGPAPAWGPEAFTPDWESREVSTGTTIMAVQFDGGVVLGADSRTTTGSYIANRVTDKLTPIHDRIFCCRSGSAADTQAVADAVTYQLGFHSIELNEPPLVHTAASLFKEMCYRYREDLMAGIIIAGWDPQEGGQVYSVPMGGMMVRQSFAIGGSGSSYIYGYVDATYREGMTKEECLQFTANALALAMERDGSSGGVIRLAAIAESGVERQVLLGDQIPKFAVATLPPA
In words: Inhibition of 20S constitutive proteasome beta 1 caspase-like activity in human Raji cell lysates after 1 hr by competitive ABPP assay. Format: subcellular, Lysate. A digest of the protocol: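 Raji cells were sonicated in 3 volumes of Tris pH 7.5 lysis buffer containing DTT, MgCl₂, sucrose, 2 mM ATP and 0.05% digitonin. Lysate (5 μg protein, in buffer with 2 mM ATP and glycerol) was preincubated with inhibitor for 1 h at 37 °C, then with a cocktail of three fluorescent ABPs for 1 h. In-gel fluorescence densitometry was normalized to mock. IC50 came from the mean of three experiments.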

The target in assay [9] is T6, Proteasome subunit beta type-9 (Homo sapiens, UniProt P28065).
T6 sequence (P28065 whole entry): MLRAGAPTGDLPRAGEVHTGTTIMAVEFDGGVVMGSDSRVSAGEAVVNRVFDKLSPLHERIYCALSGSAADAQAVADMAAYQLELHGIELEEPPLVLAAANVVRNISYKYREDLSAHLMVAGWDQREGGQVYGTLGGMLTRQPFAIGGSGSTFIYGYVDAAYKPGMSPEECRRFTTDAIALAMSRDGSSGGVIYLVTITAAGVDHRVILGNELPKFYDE
In words: Inhibition of 20S immunoproteasome beta 1 in human Raji cell lysates after 1 hr by competitive ABPP assay. Type of assay: subcellular, Lysate. A digest of the protocol: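 Raji cells were sonicated in 3 volumes of Tris pH 7.5 lysis buffer containing DTT, MgCl₂, sucrose, 2 mM ATP and 0.05% digitonin. Lysate (5 μg protein, in buffer with 2 mM ATP and glycerol) was preincubated with inhibitor for 1 h at 37 °C, then with a cocktail of three fluorescent ABPs for 1 h. […] In-gel fluorescence densitometry was normalized to mock. IC50 came from the mean of three experiments.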

Assay [10] is filed under the species Homo sapiens. The experiment in a line: Selectivity ratio of IC50 for 20S immunoproteasome beta 2 in human Raji cell lysates to IC50 for 20S constitutive proteasome beta 2 trypsin-like activity in human Raji cells. Format: cell-based.
The species named for assay [11] is Homo sapiens. In words: Selectivity ratio of IC50 for 20S immunoproteasome beta 1 in human Raji cell lysates to IC50 for 20S constitutive proteasome beta 2 trypsin-like activity in human Raji cells. Format: cell-based.
For assay [12], the species on record is Homo sapiens. In words: Selectivity ratio of IC50 for 20S constitutive proteasome beta 1 caspase-like activity in human Raji cell lysates to IC50 for 20S constitutive proteasome beta 2 trypsin-like activity in human Raji cells. Type of assay: cell-based.
For assay [13], the species on record is Homo sapiens. In words: Selectivity ratio of IC50 for 20S immunoproteasome beta 5 in human Raji cell lysates to IC50 for 20S constitutive proteasome beta 2 trypsin-like activity in human Raji cells. Format: cell-based.
Assay [14] is filed under the species Homo sapiens. The experiment in a line: Selectivity ratio of IC50 for 20S constitutive proteasome beta 5 chymotrypsin-like activity in human Raji cell lysates to IC50 for 20S constitutive proteasome beta 2 trypsin-like activity in human Raji cells. Format: cell-based.
Assay [15] has as its target T7, Proteasome subunit beta type-7 (Homo sapiens, UniProt Q99436).
T7 sequence (Q99436 whole entry): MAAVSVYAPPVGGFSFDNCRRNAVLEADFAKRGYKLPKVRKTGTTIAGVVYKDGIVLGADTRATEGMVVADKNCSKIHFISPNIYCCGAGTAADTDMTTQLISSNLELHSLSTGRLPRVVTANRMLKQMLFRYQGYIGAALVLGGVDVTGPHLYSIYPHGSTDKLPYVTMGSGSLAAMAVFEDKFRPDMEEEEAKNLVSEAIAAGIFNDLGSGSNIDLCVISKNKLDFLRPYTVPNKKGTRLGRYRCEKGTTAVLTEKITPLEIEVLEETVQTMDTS
In words: Inhibition of 20S constitutive proteasome beta 2 trypsin-like activity in human RPMI8226 cell lysates after 1 hr by coomassie brilliant blue staining-based fluorescence assay. Format: subcellular, Lysate.

Assay [16] addresses T2, Proteasome subunit beta type-10. The experiment in a line: Inhibition of 20S immunoproteasome beta 2 in human RPMI8226 cell lysates after 1 hr by coomassie brilliant blue staining-based fluorescence assay. Format: subcellular, Lysate.
The target of assay [17] is T4, Proteasome subunit beta type-8. The experiment in a line: Inhibition of 20S immunoproteasome beta 5 in human RPMI8226 cell lysates after 1 hr by coomassie brilliant blue staining-based fluorescence assay. Format: subcellular, Lysate. Put shortly: (§1)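 Living RPMI-8226 cells were grown in RPMI-1640 with 10% FCS. Cells at (5–8)×10⁵ cells/mL were exposed to inhibitor for 1 h at 37 °C, washed in PBS and lysed on ice for 1 h in digitonin/ATP buffer. Residual activity was read by cocktail-ABP labeling, SDS-PAGE and fluorescence densitometry relative to mock, with Coomassie staining correcting for loading. IC50 came from three independent experiments.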

For assay [18], the target named is T6, Proteasome subunit beta type-9. The experiment in a line: Inhibition of 20S immunoproteasome beta 1 in human RPMI8226 cell lysates after 1 hr by coomassie brilliant blue staining-based fluorescence assay. Type of assay: subcellular, Lysate. Put shortly: as §1
Assay [19] concerns the target T1, Proteasome subunit beta type-10 (Homo sapiens). In words: Inhibition of Morp-Ala-Tyr(O-C2H4-BODIPY(FL))-1-DecAla-EK binding to 20S immunoproteasome beta 2 in human Raji cell lysates at 1 uM in presence of 3-probe mixture by competitive ABPP assay. Type of assay: subcellular. The conditions noted are these: Lysate.
Assay [20] shares this target. In words: Inhibition of Morp-Ala-Tyr(O-C2H4-BODIPY(FL))-1-DecAla-EK binding to immunoproteasome beta 2 in human Raji cell lysates at 0.1 uM by competitive ABPP assay. Type of assay: subcellular. The conditions noted are these: Lysate. Put shortly: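 Raji lysate was preincubated with inhibitor, then labeled with the BODIPY(FL) probe alone. β2i labeling was read by in-gel fluorescence at Cy2 settings after SDS-PAGE.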

Assay [21] deals with Proteasome Macropain subunit (Homo sapiens) (UniProt P49721). The note with it: Raji, Lysate, 1 uM.

Calls of active or inactive are those of the source. The calls are words filed in the database; no cut-off is given here.

Take `CC1=CC(C)=N/C1=C(/CCCCc1cn(CCOc2ccc(C[C@H](NC(=O)[C@H](C)NC(=O)CN3CCOCC3)C(=O)N[C@@H](CC3CCCC4CCCCC43)C(=O)[C@@]3(C)CO3)cc2)nn1)c1c(C)cc(C)n1B(F)F` (stereo partly specified): the result in assay [1] was Active.
On to `Cc1ncc(C(=O)N[C@@H](CC2CCCCC2)C(=O)N[C@@H](CC(C)C)C(=O)N[C@H](/C=C/S(C)(=O)=O)Cc2ccc(CN)cc2)s1`, for which the IC50 was 0.54 µM in assay [2]; 0.42 µM in assay [4]; more than 10 µM in assay [5]; more than 100 µM in [6]; more than 100 µM in [7]; more than 100 µM in assay [8]. The IC50 in assay [9] is more than 100 µM; in [15] it was more than 10 µM; in [16], more than 10 µM; in [17] it was more than 10 µM; in assay [18] it was more than 10 µM. Further, the Ratio IC50 was 30 in assay [3]; 6 in [10]; more than 1500 in assay [11]; more than 1500 in [12]; more than 1500 in [13]; more than 1500 in assay [14].
Regarding `CC(C)C[C@H](NC(=O)[C@H](Cc1ccccc1)N=[N+]=[N-])C(=O)N[C@@H](CC(C)C)C(=O)N[C@H](/C=C/S(C)(=O)=O)Cc1ccc(CN)cc1`, the IC50 is 0.02 µM in [4]; 1.17 µM in assay [7]; 0.41 µM in assay [16]; more than 10 µM in [17]; more than 10 µM in assay [18]. Also, the inhibition result in assay [19], in assay [20] and in assay [21] was “Active” throughout.
